Laboratory results reported in ChEMBL document CHEMBL4312030, “Synthesis, biological evaluation, and docking study of indole aryl sulfonamides as aromatase inhibitors” (Eur J Med Chem, 2020).
The source made the active and inactive calls. The calls are words filed in the database; no cut-off is given here.

Legend:
Aromatase [1] = molecular target: T1, Aromatase (Homo sapiens, UniProt P11511); assay: Inhibition of recombinant human aromatase at 1 uM preincubated for 10 mins followed by substrate and beta-NADP+ addition and measured for 60 mins by fluorimetric assay relative to letrozole; conditions: 1 h
T1 sequence (P11511 whole entry): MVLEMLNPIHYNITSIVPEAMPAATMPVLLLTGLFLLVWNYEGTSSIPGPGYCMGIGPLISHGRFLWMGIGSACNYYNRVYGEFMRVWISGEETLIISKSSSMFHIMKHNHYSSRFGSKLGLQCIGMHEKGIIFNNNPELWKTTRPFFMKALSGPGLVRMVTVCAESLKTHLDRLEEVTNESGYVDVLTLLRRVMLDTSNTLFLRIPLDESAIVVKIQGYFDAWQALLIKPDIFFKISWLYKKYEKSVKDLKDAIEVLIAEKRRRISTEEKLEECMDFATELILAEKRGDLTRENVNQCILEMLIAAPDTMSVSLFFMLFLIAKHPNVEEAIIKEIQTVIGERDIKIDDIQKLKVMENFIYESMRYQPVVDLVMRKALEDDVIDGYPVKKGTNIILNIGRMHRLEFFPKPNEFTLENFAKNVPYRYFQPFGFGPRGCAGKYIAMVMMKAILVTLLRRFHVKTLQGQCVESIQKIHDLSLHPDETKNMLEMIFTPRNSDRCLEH
Summary of the method: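 Fluorimetric kit assay with recombinant human aromatase plus NADPH generating system; compounds at 1 µM final (from 5X in ACN; solvent 0.5% ACN), preincubated 10 min at 37°C.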

Aromatase [2] = molecular target: T1, Aromatase; assay: Inhibition of recombinant human aromatase preincubated for 10 mins followed by substrate and beta-NADP+ addition and measured for 60 mins by fluorimetric assay
Summary of the method: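 Recombinant human aromatase with NADPH generating system, preincubated 10 min at 37°C with inhibitor at 0.01-100 µM final (5X stocks 0.05-500 µM in ACN). Fluorogenic substrate/β-NADP+ added; fluorescence Ex/Em 488/527 nm kinetic 60 min. IC50 from fitted multi-point dose-response curves; mean of triplicate ± RSD.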

MCF7 [3] = assay: Cytotoxicity against human MCF7 cells assessed as cell metabolic activity after 24 hrs by MTT assay relative to control; format: functional
Summary of the method: (§1)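 MCF7 cells in DMEM high glucose with 10% FBS, 1% pen/strep, seeded 1x10⁴/well, adhered 24 h, then treated 0-250 µM for 24, 48 or 72 h. MTT (1 mg/ml, 1:10 in fresh medium) 4 h at 37°C, 5% CO₂; formazan dissolved in DMSO, OD 540 nm. Expressed as % of DMSO-treated cells (final DMSO <0.2%); three experiments in triplicate (n=9).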

MCF7 [4] = assay: Cytotoxicity against human MCF7 cells assessed as reduction in cell viability at 100 uM after 24 to 72 hrs by MTT assay; format: functional, cell-based; summary of the method: as §1
MCF7 [5] = assay: Cytotoxicity against human MCF7 cells assessed as LDH release up to 250 uM after 24 hrs by CytoTox 96 Non-Radioactive assay relative to control; format: functional
Summary of the method: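 MCF7 cells (DMEM high glucose, 10% FBS, 1% pen/strep) seeded 1x10⁴/well, adhered 24 h, then exposed to 0-250 µM for 24 h. Supernatants centrifuged 450xg 4 min; LDH measured by 30-min coupled INT-to-formazan reaction, absorbance 490 and 690 nm. %LDH released = [(A490–B690)/(C–B)]×100, C = positive control cell lysate.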

MCF7 [6] = assay: Cytotoxicity against human MCF7 cells assessed as cell metabolic activity at 10 uM after 48 hrs by MTT assay relative to control; format: functional; summary of the method: as §1
MCF7 [7] = assay: Cytotoxicity against human MCF7 cells assessed as active metabolizing cells at 100 uM after 48 hrs by MTT assay relative to control; format: functional; summary of the method: as §1
MCF7 [8] = assay: Cytotoxicity against human MCF7 cells assessed as reduction in cell viability after 72 hrs by MTT assay; format: functional, cell-based; summary of the method: as §1
MCF7 [9] = assay: Cytotoxicity against human MCF7 cells assessed as cell metabolic activity at 250 uM after 24 hrs by MTT assay relative to control; format: functional; summary of the method: as §1
MCF7 [10] = assay: Cytotoxicity against human MCF7 cells assessed as active metabolizing cells at 250 uM after 48 hrs by MTT assay relative to control; format: functional; summary of the method: as §1

Compound | inhibition at 1 µM (Aromatase [1]) [%] | IC50 (Aromatase [2]) [nM] | Activity (MCF7 [3]) [%] | Activity (MCF7 [5]) | Activity (MCF7 [6]) | also measured
Cc1ccc(S(=O)(=O)NCCc2c[nH]c3ccccc23)cc1[N+](=O)[O-] | 30.6 | – | – | – | – | –
O=S(=O)(Cc1ccccc1)Nc1ccc2cc[nH]c2c1 | 15.3 | – | – | – | – | –
O=S(=O)(Cc1ccccc1)NCCc1c[nH]c2ccccc12 | 75.2 | 750 | 45 | 35 - 40% | 40 - 45% | inhibition (MCF7 [4]): Active
O=S(=O)(Cc1ccccc1)Nc1ccc2[nH]ccc2c1 | 129 | 160 | 45 | 35 - 40% | 40 - 45% | Activity (MCF7 [7]): 19.53%; inhibition (MCF7 [8]): Dose-dependent effect; Activity (MCF7 [9]): 38.62%; Activity (MCF7 [10]): 20.08%
Cc1ccc(S(=O)(=O)NCCc2c[nH]c3ccccc23)cc1 | 43.5 | – | – | – | – | –
Cc1ccc(S(=O)(=O)Nc2ccc3cc[nH]c3c2)cc1 | 83.2 | 490 | 45 | 35 - 40% | 40 - 45% | Activity (MCF7 [7]): 20.78%; inhibition (MCF7 [8]): Dose-dependent effect; Activity (MCF7 [9]): 36.63%; Activity (MCF7 [10]): 22.08%
N#Cc1ccc(S(=O)(=O)NCCc2c[nH]c3ccccc23)c(Cl)c1 | 19.7 | – | – | – | – | –
O=S(=O)(NCc1ccc2[nH]ccc2c1)c1ccccc1 | 20.7 | – | – | – | – | –
O=[N+]([O-])c1cccc(S(=O)(=O)Nc2ccc3cc[nH]c3c2)c1 | 18.6 | – | – | – | – | –
O=S(=O)(Cc1ccccc1)NCc1ccc2[nH]ccc2c1 | 16.4 | – | – | – | – | –
O=S(=O)(NCCc1c[nH]c2ccccc12)c1ccccc1 | 110 | 200 | 45 | 35 - 40% | 40 - 45% | inhibition (MCF7 [4]): Active
Cc1ccc(S(=O)(=O)Nc2ccc3[nH]ccc3c2)cc1[N+](=O)[O-] | 12.8 | – | – | – | – | –
Cc1ccc(S(=O)(=O)NCc2ccc3[nH]ccc3c2)cc1 | 33.4 | – | – | – | – | –
